How the values were obtained:
[1] = target: Testis-specific serine/threonine-protein kinase 1 (Homo sapiens) (UniProt Q9BXA7); test: Inhibition of 6His-tagged recombinant human full length TSSK1 expressed in baculovirus infected Sf21 cells assessed as residual activity at 0.1 uM relative to control
[2] = Antiproliferative activity against human MEC-1 cells assessed as inhibition of cell growth incubated for 72 hrs by cell-titer glo assay; format: functional, cell-based; conditions: MEC1, 72 h
Summary of the method: (§1)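 Cells seeded at 10,000–30,000/cm² (adherent) or 100,000/mL (nonadherent) in medium with 10% fetal calf serum; after 24 h, treated in duplicate with serial dilutions for 72 h. Viable cell number read by CellTiter-Glo luminescence; IC50 from sigmoidal fit; at least two independent experiments.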

[3] = Half-life in Beagle dog at 5 mg/kg, po by LC-MS analysis; format: ADME, organism-based, Canis lupus familiaris; conditions: in vivo
[4] = test system: MIA PaCa-2; test: Antiproliferative activity against human MIA PaCa-2 cells assessed as inhibition of cell growth incubated for 72 hrs by cell-titer glo assay; format: functional, cell-based; conditions: MIA PaCa-2, 72 h
Summary of the method: (§2)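 Cells from ATCC or ECACC, kept in supplier-recommended medium with 1% penicillin-streptomycin at 37°C, 5% CO₂. Seeded at 10,000–30,000/cm² (adherent) or 100,000/mL (nonadherent) in medium with 10% fetal calf serum. Dosed after 24 h in duplicate with serial dilutions. Viable cells read by CellTiter-Glo 72 h later. IC50 from sigmoidal fit. At least two independent experiments.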

[5] = test system: BT-549; test: Antiproliferative activity against human BT-549 cells assessed as inhibition of cell growth incubated for 72 hrs by cell-titer glo assay; format: functional, cell-based; conditions: BT-549, 72 h
Summary of the method: (§3)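 Cells seeded 10,000–30,000/cm² (adherent) or 100,000/mL (suspension) in medium with 10% fetal calf serum; after 24 h treated in duplicate with serial dilutions for 72 h. Viable cells read by CellTiter-Glo luminescence; IC50 from sigmoidal fit; at least two independent experiments.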

[6] = test system: U2OS; test: Effect on cell morphology in human U2OS cells assessed as increased number of rounded cells at 1 uM by time lapse microscopy analysis; format: functional, cell-based; conditions: time lower […], time upper 48.0 hrs, TDE = time-dependent effect
[7] = test system: HOP-92; test: Antiproliferative activity against human HOP-92 cells assessed as inhibition of cell growth incubated for 72 hrs by cell-titer glo assay; format: functional, cell-based; conditions: HOP-92, 72 h; summary of the method: as §1
[8] = AUC in Sprague-Dawley rat at 10 mg/kg, po by LC-MS analysis; format: ADME, organism-based; conditions: in vivo
[9] = test system: NCI-H1770; test: Antiproliferative activity against human NCI-H1770 cells assessed as inhibition of cell growth incubated for 72 hrs by cell-titer glo assay; format: functional, cell-based; conditions: NCI-H1770, 72 h; summary of the method: as §2
[10] = target: NUAK family SNF1-like kinase 1 (Homo sapiens) (UniProt O60285); test: Inhibition of N-terminal 6His-tagged recombinant human ARK5 (2 to end residues) expressed in baculovirus infected Sf21 cells assessed as residual activity at 1 uM relative to control
[11] = target: Serine/threonine-protein kinase tousled-like 2 (Homo sapiens, UniProt Q86UE8); test: Inhibition of N-terminal 6His-tagged recombinant human TLK2 (388 to end residues) expressed in baculovirus infected Sf21 cells assessed as residual activity at 0.1 uM relative to control
[12] = test system: MDA-MB-435S; test: Antiproliferative activity against human MDA-MB-435S cells assessed as inhibition of cell growth incubated for 72 hrs by cell-titer glo assay; format: functional, cell-based; summary of the method: as §1
[13] = test system: A2780; test: Antiproliferative activity against human A2780 cells assessed as inhibition of cell growth incubated for 72 hrs by cell-titer glo assay; format: functional, cell-based; conditions: A2780, 72 h; summary of the method: as §3
[14] = test system: MeWo; test: Antiproliferative activity against human MeWo cells assessed as inhibition of cell growth incubated for 72 hrs by cell-titer glo assay; format: functional, cell-based; summary of the method: as §2
[15] = test system: COLO 320; test: Antiproliferative activity against human COLO 320 cells assessed as inhibition of cell growth incubated for 72 hrs by cell-titer glo assay; format: functional, cell-based; conditions: COLO 320, 72 h; summary of the method: as §3
[16] = test system: BT-20; test: Antiproliferative activity against human BT-20 cells assessed as inhibition of cell growth incubated for 72 hrs by cell-titer glo assay; format: functional, cell-based; conditions: BT-20, 72 h; summary of the method: as §3
[17] = target: MAP kinase-activated protein kinase 5 (Homo sapiens) (UniProt Q8IW41); test: Inhibition of N-terminal His6-tagged recombinant human full-length PRAK expressed in baculovirus infected Sf21 cells assessed as residual activity at 0.1 uM relative to control
[18] = test system: SK-MEL-5; test: Antiproliferative activity against human SK-MEL-5 cells assessed as inhibition of cell growth incubated for 72 hrs by cell-titer glo assay; format: functional, cell-based; conditions: SK-MEL-5, 72 h
[19] = Antiproliferative activity against human A2780 ADR cells assessed as inhibition of cell growth incubated for 72 hrs by cell-titer glo assay; format: functional, cell-based; summary of the method: as §3
[20] = target: Protein kinase C beta type (Homo sapiens, UniProt P05771); test: Inhibition of PKC beta (unknown origin) in presence of [gamma-33P]ATP
[21] = target: RAC-alpha serine/threonine-protein kinase (Homo sapiens, UniProt P31749); test: Inhibition of N-terminal His6 tagged recombinant full-length human PKBalpha expressed in baculovirus infected Sf21 cells assessed as residual activity at 1 uM relative to control
[22] = test system: A2780; test: Induction of cell cycle arrest in human A2780 cells assessed as accumulation of cells in G2/M phase by measuring NPM phosphorylation on Thr199 incubated for 24 hrs by Western blotting analysis; format: functional, cell-based; conditions: dose 0.02-0.2 µmol/L
Summary of the method: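 A2780 ovarian carcinoma cells treated 24 h with a range of concentrations, with DMSO and nocodazole controls. 20 µg protein extract separated by SDS-PAGE and immunoblotted with chemiluminescent detection. Probed for total and phospho-Thr210 PLK1, phospho-Ser10 histone H3, phospho-Thr199 NPM and phospho-Tyr15 CDK1. Total NPM, tubulin and total CDK1 served as loading controls.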

[23] = target: Mitogen-activated protein kinase kinase kinase 5 (Homo sapiens) (UniProt Q99683); test: Inhibition of N-Terminal GST and C-terminal His6-tagged recombinant human ASK1 (649 to 946 residues) expressed in E. coli cell assessed as residual activity at 0.1 uM relative to control
[24] = target: PDPK1, 3-phosphoinositide-dependent protein kinase 1 (Homo sapiens) (UniProt O15530); test: Inhibition of N-terminal His6-tagged recombinant human PDK1 (52 to end residues) expressed in baculovirus infected Sf21 cells assessed as residual activity at 1 uM relative to control
[25] = test system: HCC1806; test: Antiproliferative activity against human HCC1806 cells assessed as inhibition of cell growth incubated for 72 hrs by cell-titer glo assay; format: functional, cell-based; conditions: HCC1806, 72 h; summary of the method: as §1
[26] = Half-life in nu/nu mouse at 10 mg/kg, po by LC-MS analysis; format: ADME, organism-based; conditions: in vivo
[27] = test system: HCC1954; test: Antiproliferative activity against human HCC1954 cells assessed as inhibition of cell growth incubated for 72 hrs by cell-titer glo assay; format: functional, cell-based; conditions: HCC1954, 72 h; summary of the method: as §1
[28] = test system: T84; test: Antiproliferative activity against human T84 cells assessed as inhibition of cell growth incubated for 72 hrs by cell-titer glo assay; format: functional, cell-based; conditions: T84, 72 h
[29] = test system: Jurkat; test: Antiproliferative activity against human Jurkat cells assessed as inhibition of cell growth incubated for 72 hrs by cell-titer glo assay; format: functional, cell-based; summary of the method: as §1

Chain of NUAK family SNF1-like kinase 1 (Homo sapiens) (O60285 whole entry): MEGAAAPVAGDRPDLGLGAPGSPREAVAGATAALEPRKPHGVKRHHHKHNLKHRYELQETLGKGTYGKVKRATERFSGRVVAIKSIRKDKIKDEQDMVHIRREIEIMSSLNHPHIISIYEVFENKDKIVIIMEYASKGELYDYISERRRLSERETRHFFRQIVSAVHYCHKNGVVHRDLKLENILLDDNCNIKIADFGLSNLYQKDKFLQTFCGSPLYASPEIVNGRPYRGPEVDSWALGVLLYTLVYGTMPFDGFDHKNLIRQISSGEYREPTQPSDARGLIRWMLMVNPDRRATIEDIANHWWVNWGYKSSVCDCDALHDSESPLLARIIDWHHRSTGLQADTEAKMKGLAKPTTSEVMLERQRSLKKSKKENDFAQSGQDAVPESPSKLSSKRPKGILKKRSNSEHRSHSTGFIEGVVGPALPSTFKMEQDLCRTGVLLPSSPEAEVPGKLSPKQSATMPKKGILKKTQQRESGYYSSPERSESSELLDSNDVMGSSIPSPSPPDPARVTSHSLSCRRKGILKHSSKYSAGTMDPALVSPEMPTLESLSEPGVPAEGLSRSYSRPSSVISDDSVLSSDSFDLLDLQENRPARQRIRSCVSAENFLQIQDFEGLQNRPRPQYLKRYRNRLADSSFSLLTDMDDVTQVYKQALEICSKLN
Chain of Serine/threonine-protein kinase tousled-like 2 (Q86UE8 whole entry, looked up): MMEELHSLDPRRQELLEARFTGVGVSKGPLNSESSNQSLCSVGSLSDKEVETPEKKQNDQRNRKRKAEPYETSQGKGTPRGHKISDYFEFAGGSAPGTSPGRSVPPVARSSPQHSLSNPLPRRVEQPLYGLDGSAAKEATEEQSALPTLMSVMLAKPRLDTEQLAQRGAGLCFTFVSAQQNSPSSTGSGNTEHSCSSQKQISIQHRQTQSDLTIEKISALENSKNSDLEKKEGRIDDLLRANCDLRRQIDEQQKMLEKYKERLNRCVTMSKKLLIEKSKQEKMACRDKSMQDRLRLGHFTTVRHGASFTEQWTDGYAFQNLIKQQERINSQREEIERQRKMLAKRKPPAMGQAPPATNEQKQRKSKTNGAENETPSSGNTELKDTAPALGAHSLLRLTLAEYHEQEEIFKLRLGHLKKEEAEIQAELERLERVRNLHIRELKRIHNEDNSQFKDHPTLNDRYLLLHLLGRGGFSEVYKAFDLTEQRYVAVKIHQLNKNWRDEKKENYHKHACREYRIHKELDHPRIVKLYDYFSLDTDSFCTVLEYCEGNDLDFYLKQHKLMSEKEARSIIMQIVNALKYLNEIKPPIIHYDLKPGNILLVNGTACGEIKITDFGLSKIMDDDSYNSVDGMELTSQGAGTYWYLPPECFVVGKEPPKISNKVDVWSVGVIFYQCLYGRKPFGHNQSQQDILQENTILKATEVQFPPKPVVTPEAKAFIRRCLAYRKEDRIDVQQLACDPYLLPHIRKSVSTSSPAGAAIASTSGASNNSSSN
Chain of Testis-specific serine/threonine-protein kinase 1 (Homo sapiens) (Q9BXA7 whole entry): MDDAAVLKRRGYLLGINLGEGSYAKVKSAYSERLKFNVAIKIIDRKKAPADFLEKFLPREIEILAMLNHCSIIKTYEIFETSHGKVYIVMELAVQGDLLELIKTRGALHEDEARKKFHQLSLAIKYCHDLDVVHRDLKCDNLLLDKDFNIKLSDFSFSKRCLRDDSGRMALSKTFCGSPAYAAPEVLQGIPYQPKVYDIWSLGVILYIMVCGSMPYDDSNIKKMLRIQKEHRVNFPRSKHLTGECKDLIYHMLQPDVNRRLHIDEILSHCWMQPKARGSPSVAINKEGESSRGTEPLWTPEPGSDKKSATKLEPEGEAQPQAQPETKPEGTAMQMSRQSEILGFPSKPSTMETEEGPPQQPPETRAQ
Chain of RAC-alpha serine/threonine-protein kinase (P31749 whole entry): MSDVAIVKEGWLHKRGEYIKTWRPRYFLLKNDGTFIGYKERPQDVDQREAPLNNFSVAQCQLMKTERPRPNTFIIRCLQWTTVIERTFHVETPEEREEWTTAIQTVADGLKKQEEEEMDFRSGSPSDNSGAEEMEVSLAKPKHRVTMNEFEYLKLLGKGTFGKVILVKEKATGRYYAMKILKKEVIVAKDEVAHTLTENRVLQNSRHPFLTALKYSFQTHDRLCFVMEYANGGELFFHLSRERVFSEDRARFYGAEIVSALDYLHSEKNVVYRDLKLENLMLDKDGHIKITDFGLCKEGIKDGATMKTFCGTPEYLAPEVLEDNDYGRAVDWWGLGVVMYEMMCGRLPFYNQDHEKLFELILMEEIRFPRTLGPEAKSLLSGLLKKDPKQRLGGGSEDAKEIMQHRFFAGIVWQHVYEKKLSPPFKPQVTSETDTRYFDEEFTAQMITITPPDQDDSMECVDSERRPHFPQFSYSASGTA
Chain of Mitogen-activated protein kinase kinase kinase 5 (Homo sapiens) (Q99683 whole entry, the tested form may be a part): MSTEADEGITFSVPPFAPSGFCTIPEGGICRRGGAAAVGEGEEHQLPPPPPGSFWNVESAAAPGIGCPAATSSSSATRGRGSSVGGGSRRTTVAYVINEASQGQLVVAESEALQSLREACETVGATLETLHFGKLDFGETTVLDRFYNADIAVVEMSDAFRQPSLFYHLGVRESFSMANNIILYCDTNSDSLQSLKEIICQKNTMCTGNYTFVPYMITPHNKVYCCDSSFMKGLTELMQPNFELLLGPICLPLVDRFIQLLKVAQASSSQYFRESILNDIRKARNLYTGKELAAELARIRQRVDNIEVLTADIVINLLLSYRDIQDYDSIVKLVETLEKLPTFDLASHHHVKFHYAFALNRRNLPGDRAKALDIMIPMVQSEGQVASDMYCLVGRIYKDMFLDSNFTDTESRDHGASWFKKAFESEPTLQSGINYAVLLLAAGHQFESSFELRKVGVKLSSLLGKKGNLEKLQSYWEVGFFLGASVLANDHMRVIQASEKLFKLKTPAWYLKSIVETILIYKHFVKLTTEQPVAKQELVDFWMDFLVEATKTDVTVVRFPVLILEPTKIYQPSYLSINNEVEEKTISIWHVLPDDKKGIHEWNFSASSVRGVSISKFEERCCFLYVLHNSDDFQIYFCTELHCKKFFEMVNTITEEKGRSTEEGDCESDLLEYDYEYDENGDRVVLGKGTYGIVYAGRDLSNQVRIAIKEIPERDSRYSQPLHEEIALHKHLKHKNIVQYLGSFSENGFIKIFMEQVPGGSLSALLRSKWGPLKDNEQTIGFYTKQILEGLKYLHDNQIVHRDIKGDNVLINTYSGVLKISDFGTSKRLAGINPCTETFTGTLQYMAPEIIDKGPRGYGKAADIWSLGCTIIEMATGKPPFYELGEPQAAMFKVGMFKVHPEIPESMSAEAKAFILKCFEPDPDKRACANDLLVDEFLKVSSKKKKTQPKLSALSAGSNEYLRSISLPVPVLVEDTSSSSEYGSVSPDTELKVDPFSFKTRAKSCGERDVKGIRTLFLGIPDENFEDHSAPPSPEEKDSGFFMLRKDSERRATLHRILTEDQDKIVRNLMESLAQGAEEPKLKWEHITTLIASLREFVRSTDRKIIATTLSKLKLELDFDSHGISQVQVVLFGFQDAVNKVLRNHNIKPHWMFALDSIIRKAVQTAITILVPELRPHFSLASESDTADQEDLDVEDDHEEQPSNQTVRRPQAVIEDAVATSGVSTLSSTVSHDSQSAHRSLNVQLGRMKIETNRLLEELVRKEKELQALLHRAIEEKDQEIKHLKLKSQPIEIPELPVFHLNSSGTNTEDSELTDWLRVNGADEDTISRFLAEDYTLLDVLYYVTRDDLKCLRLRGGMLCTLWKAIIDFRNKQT
Chain of Protein kinase C beta type (P05771 whole entry): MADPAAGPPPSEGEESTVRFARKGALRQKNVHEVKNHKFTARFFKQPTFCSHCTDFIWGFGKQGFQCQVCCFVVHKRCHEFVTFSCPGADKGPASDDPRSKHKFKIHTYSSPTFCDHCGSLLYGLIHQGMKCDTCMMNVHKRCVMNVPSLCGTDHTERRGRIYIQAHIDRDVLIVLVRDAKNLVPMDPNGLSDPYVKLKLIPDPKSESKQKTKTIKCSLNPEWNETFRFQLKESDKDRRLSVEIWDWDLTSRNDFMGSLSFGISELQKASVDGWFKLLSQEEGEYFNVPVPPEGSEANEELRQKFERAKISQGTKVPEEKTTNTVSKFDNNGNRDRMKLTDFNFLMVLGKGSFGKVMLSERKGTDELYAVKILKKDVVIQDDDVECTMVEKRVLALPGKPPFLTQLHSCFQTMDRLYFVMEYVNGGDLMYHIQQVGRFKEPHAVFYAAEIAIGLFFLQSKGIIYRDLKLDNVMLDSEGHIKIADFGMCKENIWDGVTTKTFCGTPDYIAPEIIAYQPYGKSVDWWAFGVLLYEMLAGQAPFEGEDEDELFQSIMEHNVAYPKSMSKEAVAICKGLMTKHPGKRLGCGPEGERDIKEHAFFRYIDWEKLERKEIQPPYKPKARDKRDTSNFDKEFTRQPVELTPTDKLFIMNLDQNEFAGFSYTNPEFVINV
Chain of PDPK1, 3-phosphoinositide-dependent protein kinase 1 (Homo sapiens) (O15530 whole entry, looked up): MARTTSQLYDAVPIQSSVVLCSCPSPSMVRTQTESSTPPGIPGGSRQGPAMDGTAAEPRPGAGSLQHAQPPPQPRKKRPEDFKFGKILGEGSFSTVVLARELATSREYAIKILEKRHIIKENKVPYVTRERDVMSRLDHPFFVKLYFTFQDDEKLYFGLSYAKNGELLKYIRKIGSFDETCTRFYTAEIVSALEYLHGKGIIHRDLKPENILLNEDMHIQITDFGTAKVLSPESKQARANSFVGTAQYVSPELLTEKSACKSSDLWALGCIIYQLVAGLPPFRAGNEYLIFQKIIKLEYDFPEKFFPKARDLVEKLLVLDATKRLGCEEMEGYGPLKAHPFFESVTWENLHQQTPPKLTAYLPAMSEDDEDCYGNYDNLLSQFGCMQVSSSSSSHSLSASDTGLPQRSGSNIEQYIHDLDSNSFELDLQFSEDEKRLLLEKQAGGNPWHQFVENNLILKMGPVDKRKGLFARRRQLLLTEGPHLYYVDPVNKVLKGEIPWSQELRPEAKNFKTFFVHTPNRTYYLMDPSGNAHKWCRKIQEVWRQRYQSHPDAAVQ

SMILES: CN1CCN(c2ccc(OC(F)(F)F)c(Nc3ncc4c(n3)-c3c(c(C(N)=O)nn3CCO)CC4)c2)CC1 [ONVANSERTIB]
- Activity [1]: 67%
- IC50 [2]: 112 nM
- half-life [3]: 4.6 h
- IC50 [4]: 112 nM
- IC50 [5]: 49 nM
- Activity [6]: Tde
- IC50 [7]: 283 nM
- AUC [8]: 46.4 µM·h
- IC50 [9]: 68 nM
- Activity [10]: 93%
- Activity [11]: 182%
- IC50 [12]: 23 nM
- IC50 [13]: 40 nM
- IC50 [14]: 237 nM
- IC50 [15]: 192 nM
- IC50 [16]: 93 nM
- Activity [17]: 126%
- IC50 [18]: 513 nM
- IC50 [19]: 620 nM
- IC50 [20]: > 10000 nM
- Activity [21]: 88%
- Activity [22]: Dose-Dependent Effect
- Activity [23]: 123%
- Activity [24]: 144%
- IC50 [25]: 18 nM
- half-life [26]: 1.6 h
- IC50 [27]: 15 nM
- IC50 [28]: 174 nM
- IC50 [29]: 48 nM
